Experiments:
[1] = Half life in C57BL/6NCrlCrlj mouse at 10 mg/kg, po by LC-MS/MS analysis; type: ADME, organism-based; details: in vivo
Summary of the method: (§1)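 Male C57BL/6NCrlCrlj mice dosed orally at 10 mg/kg in 10% Cremophor EL, 5% DMSO in saline. Tail-vein blood was taken at set time points and spun to plasma. Quantified by LC-MS/MS (MRM, positive mode) with internal standard and a 1/x²-weighted calibration. Parameters came from noncompartmental analysis.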

[2] = Tmax in C57BL/6NCrlCrlj mouse at 10 mg/kg, po by LC-MS/MS analysis; type: ADME, organism-based; details: in vivo; summary of the method: as §1
[3] = Plasma concentration in C57BL/6NCrlCrlj mouse at 10 mg/kg, po administered as single dose measured after 1 hr by LC-MS/MS analysis; type: ADME, organism-based
Summary of the method: (§2)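 Male C57BL/6NCrlCrlj mice given a single 10 mg/kg oral dose as a suspension in 0.5% aqueous methylcellulose. At 1 or 3 h, under pentobarbital anesthesia, CSF was taken from the cisterna magna and then blood from the abdominal aorta (spun to plasma). Samples were acetonitrile-precipitated with deuterated internal standard and run by LC-MS/MS. Values are mean with SEM.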

[4] = AUC (0 to infinity) in C57BL/6NCrlCrlj mouse at 10 mg/kg, po by LC-MS/MS analysis; type: ADME, organism-based; set-up: dose 10 mg/kg, route oral, time infinity; details: in vivo; summary of the method: as §1
[5] = Plasma clearance in C57BL/6NCrlCrlj mouse at 1 mg/kg, iv by LC-MS/MS analysis; type: ADME, organism-based
Summary of the method: (§3)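 Male C57BL/6NCrlCrlj mice dosed intravenously at 1 mg/kg in 10% DMSO in water. Blood was taken from the tail vein at set time points and spun to plasma. Concentrations were measured by LC-MS/MS (MRM, positive mode) against a 1/x²-weighted standard curve with internal standard. Parameters came from noncompartmental analysis.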

[6] = Cmax in C57BL/6NCrlCrlj mouse at 30 mg/kg, po by LC-MS/MS analysis; type: ADME, organism-based; set-up: dose 30 mg/kg, route oral; details: in vivo
Cytochrome P450 2C8 = biological target: T1, Cytochrome P450 2C8 (Homo sapiens, UniProt P10632); assay: Inhibition of CYP2C8 in human liver microsomes using rosiglitazone as susbtrate incubated for 30 mins prior to substrate addition for 10 mins by LC-MS/MS analysis; type: ADME
T1 sequence (P10632 whole entry): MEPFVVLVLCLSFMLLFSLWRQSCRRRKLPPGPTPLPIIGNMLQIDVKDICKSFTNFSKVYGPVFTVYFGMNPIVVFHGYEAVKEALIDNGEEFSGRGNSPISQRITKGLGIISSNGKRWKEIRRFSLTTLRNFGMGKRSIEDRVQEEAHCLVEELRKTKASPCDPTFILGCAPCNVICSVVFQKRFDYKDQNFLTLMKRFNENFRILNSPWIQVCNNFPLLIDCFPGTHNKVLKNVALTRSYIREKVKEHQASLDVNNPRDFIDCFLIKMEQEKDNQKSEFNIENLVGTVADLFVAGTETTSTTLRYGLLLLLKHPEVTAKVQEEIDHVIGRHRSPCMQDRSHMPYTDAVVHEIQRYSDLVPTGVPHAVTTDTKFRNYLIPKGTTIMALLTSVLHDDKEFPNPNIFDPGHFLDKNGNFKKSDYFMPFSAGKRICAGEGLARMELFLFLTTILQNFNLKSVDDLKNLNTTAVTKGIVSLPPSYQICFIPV

Mus musculus = assay: Sleep promoting activity in C57BL/6NCrlCrlj mouse assessed as increase in non-REM sleep at 30 mg/kg, po administered immediately prior to beginning of dark cycle measured during first 3 hrs after drug administration by electroencephalogram/electromyogram analysis (reference value: 62.6 min); type: functional
Summary of the method: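 Male C57BL/6NCrlCrlj mice implanted with EEG/EMG electrodes were dosed orally in 10% Cremophor EL, 5% DMSO in saline just before lights-off (ZT12) and recorded from ZT12 to ZT20. Group sizes were n=6 dosed and n=7 vehicle. Stages were scored by software with blinded visual confirmation; cumulative first-3-h times are mean with SEM. Dunnett's test was run after one-way ANOVA.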

[7] = biological target: Voltage-gated inwardly rectifying potassium channel KCNH2 (Homo sapiens, UniProt Q12809); assay: Inhibition of human ERG
[8] = Metabolic stability in human liver microsomes assessed as residual ratio at 0.1 uM after 15 mins by LC-MS analysis; type: ADME; details: read-out: Stability
Summary of the method: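 Compound at 0.1 μM in 0.1% DMSO incubated with human liver microsomes (0.2 mg/mL), with or without an NADPH-generating system, for 15 min at 37 °C. Reaction stopped with acetonitrile/methanol (7:3) containing propranolol internal standard. Parent compound was measured by LC-MS; residual ratio given with NADPH relative to without.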

[9] = Volume of distribution at steady state in C57BL/6NCrlCrlj mouse at 1 mg/kg, iv by LC-MS/MS analysis; type: ADME, organism-based; details: in vivo, read-out: Vdss; summary of the method: as §3
[10] = Cmax in C57BL/6NCrlCrlj mouse at 10 mg/kg, po by LC-MS/MS analysis; type: ADME, organism-based; set-up: dose 10 mg/kg, route oral; details: in vivo; summary of the method: as §1
[11] = Drug uptake in C57BL/6NCrlCrlj mouse CSF at 10 mg/kg, po administered as single dose measured after 3 hrs by LC-MS/MS analysis; type: ADME, organism-based, Cerebrospinal fluid; details: read-out: Drug uptake; summary of the method: as §2
Cytochrome P450 1A2 = biological target: T2, Cytochrome P450 1A2 (Homo sapiens, UniProt P05177); assay: Inhibition of CYP1A2 in human liver microsomes using phenacetin as susbtrate incubated for 30 mins prior to substrate addition for 10 mins by LC-MS/MS analysis; type: ADME
T2 sequence (P05177 whole entry): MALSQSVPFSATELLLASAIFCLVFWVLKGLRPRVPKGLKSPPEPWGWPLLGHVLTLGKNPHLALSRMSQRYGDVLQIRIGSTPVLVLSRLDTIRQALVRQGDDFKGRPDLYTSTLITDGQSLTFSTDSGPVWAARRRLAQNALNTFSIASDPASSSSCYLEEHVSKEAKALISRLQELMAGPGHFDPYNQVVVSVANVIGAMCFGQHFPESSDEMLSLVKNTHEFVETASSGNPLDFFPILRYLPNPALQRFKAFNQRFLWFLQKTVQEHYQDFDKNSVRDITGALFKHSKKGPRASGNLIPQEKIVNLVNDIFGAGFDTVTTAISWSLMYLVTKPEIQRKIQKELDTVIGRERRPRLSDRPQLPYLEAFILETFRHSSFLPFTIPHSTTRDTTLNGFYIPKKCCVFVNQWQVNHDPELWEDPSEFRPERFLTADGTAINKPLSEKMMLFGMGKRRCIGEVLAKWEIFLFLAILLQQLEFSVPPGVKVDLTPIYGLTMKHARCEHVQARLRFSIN

Cytochrome P450 2C9 = Cytochrome P450 2C9 (Homo sapiens, UniProt P11712); assay: Inhibition of CYP2C9 in human liver microsomes using tolbutamide as susbtrate incubated for 30 mins prior to substrate addition for 10 mins by LC-MS/MS analysis; type: ADME
[12] = Tmax in C57BL/6NCrlCrlj mouse at 30 mg/kg, po by LC-MS/MS analysis; type: ADME, organism-based; details: in vivo
[13] = Plasma concentration in C57BL/6NCrlCrlj mouse at 10 mg/kg, po administered as single dose measured after 3 hrs by LC-MS/MS analysis; type: ADME, organism-based; summary of the method: as §2

Voltage-gated inwardly rectifying potassium channel KCNH2, sequence (Q12809 whole entry): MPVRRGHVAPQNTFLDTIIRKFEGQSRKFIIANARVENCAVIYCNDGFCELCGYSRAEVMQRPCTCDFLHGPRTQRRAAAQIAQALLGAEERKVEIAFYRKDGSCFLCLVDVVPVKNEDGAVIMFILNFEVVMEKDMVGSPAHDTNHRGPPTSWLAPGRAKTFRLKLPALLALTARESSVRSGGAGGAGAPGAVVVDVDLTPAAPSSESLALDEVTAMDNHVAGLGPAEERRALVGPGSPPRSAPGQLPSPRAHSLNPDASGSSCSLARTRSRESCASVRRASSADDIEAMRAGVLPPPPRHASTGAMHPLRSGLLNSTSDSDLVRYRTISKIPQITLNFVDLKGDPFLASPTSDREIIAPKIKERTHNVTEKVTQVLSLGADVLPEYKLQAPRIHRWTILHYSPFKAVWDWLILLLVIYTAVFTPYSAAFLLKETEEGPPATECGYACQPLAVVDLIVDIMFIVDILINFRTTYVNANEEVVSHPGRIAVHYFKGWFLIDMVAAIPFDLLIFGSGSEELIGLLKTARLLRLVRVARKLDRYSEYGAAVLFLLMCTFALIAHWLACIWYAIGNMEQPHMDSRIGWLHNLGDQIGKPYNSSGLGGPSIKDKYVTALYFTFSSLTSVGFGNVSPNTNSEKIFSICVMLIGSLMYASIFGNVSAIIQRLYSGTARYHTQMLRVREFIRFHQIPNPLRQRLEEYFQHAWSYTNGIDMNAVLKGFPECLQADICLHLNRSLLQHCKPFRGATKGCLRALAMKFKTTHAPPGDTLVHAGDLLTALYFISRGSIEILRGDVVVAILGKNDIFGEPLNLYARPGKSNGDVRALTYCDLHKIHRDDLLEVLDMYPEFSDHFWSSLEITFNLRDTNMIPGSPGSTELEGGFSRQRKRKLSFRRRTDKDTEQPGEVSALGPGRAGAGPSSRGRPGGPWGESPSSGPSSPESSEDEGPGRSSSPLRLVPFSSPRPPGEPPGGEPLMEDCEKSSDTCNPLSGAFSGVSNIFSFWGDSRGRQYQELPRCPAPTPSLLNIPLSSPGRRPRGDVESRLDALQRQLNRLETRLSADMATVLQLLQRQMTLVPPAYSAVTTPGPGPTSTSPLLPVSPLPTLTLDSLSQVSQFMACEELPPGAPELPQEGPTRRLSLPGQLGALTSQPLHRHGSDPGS
Cytochrome P450 2C9, sequence (P11712 whole entry): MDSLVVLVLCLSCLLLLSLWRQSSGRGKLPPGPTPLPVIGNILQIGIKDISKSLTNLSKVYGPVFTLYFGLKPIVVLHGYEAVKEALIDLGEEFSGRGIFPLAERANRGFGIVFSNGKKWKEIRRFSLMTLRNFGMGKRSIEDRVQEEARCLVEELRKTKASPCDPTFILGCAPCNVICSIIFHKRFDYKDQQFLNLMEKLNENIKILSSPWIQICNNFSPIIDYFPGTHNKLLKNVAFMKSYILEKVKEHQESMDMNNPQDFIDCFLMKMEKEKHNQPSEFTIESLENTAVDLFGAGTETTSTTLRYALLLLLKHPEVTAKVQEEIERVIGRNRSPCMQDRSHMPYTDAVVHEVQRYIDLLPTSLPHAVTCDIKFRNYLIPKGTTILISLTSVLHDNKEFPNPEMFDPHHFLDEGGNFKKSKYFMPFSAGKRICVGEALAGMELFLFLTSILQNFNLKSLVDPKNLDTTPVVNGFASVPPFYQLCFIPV

Cc1ncc(OC[C@@]2(c3cccc(F)c3)C[C@H]2C(=O)Nc2ccc(F)cn2)c(C)n1 [LEMBOREXANT]
half-life [1]: 2.2 h | Tmax [2]: 0.25 h | concentration at 1 h [3]: 633 nM | AUC(0-inf) [4]: 1910 ng·h/mL | clearance [5]: 17.7 mL/min/kg | Cmax [6]: 961 ng/mL | IC50 (Cytochrome P450 2C8): > 20 µM | Time (Mus musculus): 95.5 min | IC50 [7]: 6.1 µM | remaining at 0.25 h, 0.1 µM [8]: 90% | Vd [9]: 2.71 L/kg | Cmax [10]: 488 ng/mL | concentration at 3 h [11]: 7.6 nM | IC50 (Cytochrome P450 1A2): > 20 µM | IC50 (Cytochrome P450 2C9): > 20 µM | Tmax [12]: 1 h | concentration at 3 h [13]: 158 nM

From ChEMBL document CHEMBL3585325, “Discovery of (1R,2S)-2-{[(2,4-Dimethylpyrimidin-5-yl)oxy]methyl}-2-(3-fluorophenyl)-N-(5-fluoropyridin-2-yl)cyclopropanecarboxamide (E2006): A Potent and Efficacious Oral Orexin Receptor Antagonist” (J Med Chem, 2015)
